Screening results from PubChem.
In the library only some 2.3% were active in any assay of this set; here they are far more common.
Calb FLC: C. albicans growth modulation with fluconazole. C. albicans CaCi-2 (fluconazole-resistant clinical isolate) + fluconazole, Alamar Blue growth, 48 h. growth inhibition, % (concentration not given with the values). 0.57% of 300,000 active;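 active = growth inhibition above about 58% in most replicates, limit read from the data, passing the limit was not always enough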;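 also: all wells also contain fluconazole at 8 µg/ml as a sub-toxic cotreatment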
ARFGAP1 inhibitor: inhibits rat ARF GTPase activating protein 1; Q62848; Arfgap1-stimulated ARF1 GTP hydrolysis, GDP FP detection; inhibition, % at 16.5 µM; 0.26% of 360,000 active;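 active = inhibition above a per-plate limit, mean inhibition of low control wells plus 3 SD, cut at about 25% in these data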
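Material – truncated rat Arfgap1 GAP domain · Buffer or medium – HEPES-based buffer, pH 7.5 · Reagent – human ARF1(Δ1-17)-GTP substrate · Dosing – 16.5 µM single point, 1.26% DMSO · Schedule – GTP hydrolysis reaction 2 h at 25 °C · Technique – GDP detection by fluorescence polarization · Benchmarks – No-Arfgap1 wells (100%) versus DMSO full-reaction wells (0%) · Repeats – single replicate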
SKKanGAS inh: blocks kanamycin growth of S. pyogenes SKKanGAS strain. inhibition, % at 7.5 µM. BacTiter-Glo, 6 h. 1.3% of 300,000 active;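 active = mean replicate score, as percent of positive control median, at least 50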;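 also: strain carries kanamycin resistance gene driven by streptokinase promoter and grows in 40 µg/ml kanamycin; loss of luminescence reflects streptokinase promoter inhibition or plain growth inhibition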
ASAP1 inh: blocks human ASAP1-stimulated Arf1 GTP hydrolysis; GDP FP detection; AID 624377; Q9ULH1; 0.19% of 360,000 active; inhibition, % at 16.5 µM; in the data active = inhibition above about 25%
Target sequence (Q9ULH1 325-724 limits assumed): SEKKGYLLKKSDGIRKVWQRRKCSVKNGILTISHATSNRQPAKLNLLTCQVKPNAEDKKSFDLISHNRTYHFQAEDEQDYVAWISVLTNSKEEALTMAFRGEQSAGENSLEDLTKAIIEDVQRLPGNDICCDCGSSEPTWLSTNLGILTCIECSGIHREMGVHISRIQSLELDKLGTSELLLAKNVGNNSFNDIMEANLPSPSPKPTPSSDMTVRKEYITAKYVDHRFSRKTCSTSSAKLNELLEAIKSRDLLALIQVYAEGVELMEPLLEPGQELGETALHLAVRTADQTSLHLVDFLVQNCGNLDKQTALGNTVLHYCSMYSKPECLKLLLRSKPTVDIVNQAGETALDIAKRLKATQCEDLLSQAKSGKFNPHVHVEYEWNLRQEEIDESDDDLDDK
HGIII-sPLA2 inh: Blocks human group III sPLA2 activity; Q9NZ20; QFRET BODIPY PC-A2 liposome hydrolysis, fluorescence; inhibition, % at 12.2 µM; 0.56% of 370,000 active; AID 743126;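 active = inhibition above mean plus 3 SD of compounds lying within the high and low control bounds, cut at about 19% in these data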
Each line names hits and unclear results; the compound was inactive in the other large screens.

CCCC(Oc1ccc(Br)cc1)c1nc2c3cc(OC)c(OC)cc3nc(=S)n2[nH]1 (centres undefined)	SKKanGAS inh 100
CON=C(C(=O)NC1C(=O)N2C(C(=O)O)=C(CSc3nc(=O)c(=O)[nH]n3C)CSC12)c1csc(N)n1 (centres undefined)	none (no result: Calb FLC, SKKanGAS inh)
Oc1ccc(N2CCN(c3ncnc4sc(-c5ccccc5)cc34)CC2)cc1	Calb FLC 100
O=c1c(Cl)c(N2CCCCC2)cnn1-c1nc2ccccc2[nH]1	none
COc1ccc(OC2C(=O)N(Cc3ccc4c(c3)OCO4)C2c2sccc2C)cc1 (centres undefined)	Calb FLC 93
CCCCCCc1cc2cc(C(N)=O)c(=N)oc2cc1O	none (no result: ARFGAP1 inhibitor, ASAP1 inh, HGIII-sPLA2 inh)
CC(CCc1ccccc1)NC(=O)CN1CCN(Cc2ccccc2)C1=O (centres undefined)	none
CCc1nnc(NC(=O)CSc2nnc(Cc3ccccc3)n2-c2ccccc2)s1	none
CC(C)(C)N/N=C1\CC(c2ccccc2)Oc2ccccc21 (centres undefined)	SKKanGAS inh 72.7
COC(=O)[C@]12C[C@H](CC(=O)NCC3CCCCC3)C(=O)N(Cc3ccco3)C1=C[C@H](C(C)(C)C)O[C@@H]2C	none (no result: Calb FLC, ARFGAP1 inhibitor, SKKanGAS inh, ASAP1 inh)
CCOC(=O)CC(NC(=O)CCS(=O)(=O)c1ccc2c(c1)n(C)c(=O)c(=O)n2C)c1ccc(C)cc1 (centres undefined)	SKKanGAS inh 59
Cn1c(N2CCOCC2)c(/C=N/OC(=O)c2cccnc2Cl)c2ccccc21	none
C(=N\NCc1ccccc1)/c1ccc2ncccc2c1	none
CCOc1ccc(CCNC(=O)Cc2ccccc2)cc1OCC	none (no result: Calb FLC, ARFGAP1 inhibitor, SKKanGAS inh, ASAP1 inh)
O=[N+]([O-])c1cccnc1N1CCC(c2cc(-c3cccc(C(F)(F)F)c3)n[nH]2)CC1	SKKanGAS inh 100.0
C/C(=N\Nc1nc2ccccc2s1)c1cccs1	SKKanGAS inh 50
C=CCn1c(COc2ccccc2)nnc1SCC(=O)N/N=C/c1cc(Cl)ccc1O	SKKanGAS inh 63
Cc1ccc(NC(=S)N=Nc2c(O)[nH]c3ccccc23)cc1	SKKanGAS inh 73
Cc1ccc2nc(NC(=O)c3ccc(NS(=O)(=O)c4cccs4)cc3)sc2c1	SKKanGAS inh 61.6
O=C(Nc1nc(-c2ccc(Br)cc2)cs1)c1cccnc1	none
N=c1c2c(-c3ccccc3)c(-c3ccccc3)n(Cc3ccccc3)c2ncn1CCO	Calb FLC 97
CC(C)=CCC/C(C)=C/C[C@]12C[C@H](C(=O)O)N(C(=O)OC(C)(C)C)[C@@H]1N(C(=O)OC(C)(C)C)c1ccccc12	none (no result: Calb FLC, ARFGAP1 inhibitor, SKKanGAS inh, ASAP1 inh)
O=C(NC1CCCCC1)O[C@H]1CC[C@@]23CCCN2C(=O)CCC[C@H]3C1	none (no result: Calb FLC, ARFGAP1 inhibitor, SKKanGAS inh, ASAP1 inh)
Cc1ccc(C(=O)O/N=C/c2c(N3CCOCC3)n(C)c3ccccc23)cc1	Calb FLC 110
C[C@@H]1CCN(C2CC2)S(=O)(=O)c2c(cccc2N2CC[C@@H](O)C2)O1	none (no result: Calb FLC, ARFGAP1 inhibitor, SKKanGAS inh, ASAP1 inh)
COc1ccc(-c2oc3cccnc3c2C#CC2(O)CCCCC2)cc1	SKKanGAS inh 57.0
C=CCn1cc(/C=C/c2cc[n+](C)cc2)c2ccccc21	none
COc1ccc(CN2C(=O)CN(S(C)(=O)=O)CC2(C)C(=O)Nc2c(C)cccc2C)cc1OC (centres undefined)	none (no result: Calb FLC, SKKanGAS inh)
O=C(CSc1nc2ccccc2s1)NCCOc1ccc(Cl)cc1	none
COc1ccc(-n2c(COc3ccc(Cl)cc3)nnc2SCc2nc3ccccc3[nH]2)cc1	none (no result: Calb FLC, ARFGAP1 inhibitor, SKKanGAS inh, ASAP1 inh)
CC(C)c1ccc2[nH]c3c(c2c1)CCC/C3=N\NC(=O)c1ccncc1	SKKanGAS inh 60
O=C(OCc1cn(Cc2ccccc2Cl)nn1)N1CCOCC1	none (no result: Calb FLC, ARFGAP1 inhibitor, SKKanGAS inh, ASAP1 inh)
O=C(NC(=S)NNC(=O)c1ccco1)c1ccc(Br)cc1	SKKanGAS inh 55.4
Cc1ccc(C)c(NC(=O)CSc2nc(N)c(NC(=O)c3cccs3)c(=O)[nH]2)c1	none (no result: Calb FLC, SKKanGAS inh)
C=CCOc1ccc(/C=C2\SC(=S)N(NS(=O)(=O)c3ccc(C)cc3)C2=O)cc1	Calb FLC 88
Cc1[nH]cnc1C(=O)N/N=C/c1ccc([N+](=O)[O-])s1	SKKanGAS inh 103
CC(=O)c1ccc(N2CCC(c3cc(-c4ccc(Cl)cc4Cl)n[nH]3)CC2)c([N+](=O)[O-])c1	SKKanGAS inh 79.6
CCCS(=O)(=O)c1c(S(=O)(=O)CCC)c2ccc(C(N)=O)cn2c1C(=O)c1ccc(F)cc1	none
COc1cc(/C=N/Nc2nc(Nc3ccccc3)nc(-n3nc(C)cc3C)n2)cc(OC)c1OC	SKKanGAS inh 75
Cc1nnc(C)n1/N=C/c1ccc(O)cc1	none
CN(C)Cc1c(C(C)(C)O)[nH]c2cc(C(F)(F)F)ccc12	none (no result: Calb FLC, SKKanGAS inh)
O=C(Nc1ccc(N2CCN(C(=O)c3ccco3)CC2)c(Cl)c1)c1cccnc1	none
COc1ccc(-c2sc3ccccc3c2C#CC2(O)CCCCC2)cc1	SKKanGAS inh 101.0
CCCCCCOC(=O)/C=C/c1c(C)[nH]c(=O)[nH]c1=O	SKKanGAS inh 86
COc1cc(NC(=O)c2cc(-c3ccccc3)on2)cc(OC)c1OC	none
